{"data": "Experimental data collected from several papers", "target": "Atypical kinase COQ8A, mitochondrial (COQ8A, Homo sapiens, UniProt Q8NI60)", "note": "Protocols differ between the studies behind these lines."}
{"Structure (SMILES)": "N#Cc1ccccc1CSc1nnc2c(n1)[nH]c1ccccc12", "observed": "binding", "method": "competition with immobilised ligand", "concentration": "10 µM", "remaining binding [%]": 95}
{"Structure (SMILES)": "COc1cnc(Nc2cccc(S(N)(=O)=O)c2)nc1N1CCN(c2ccccc2)CC1", "observed": "binding", "method": "competition with immobilised ligand", "concentration": "1 µM", "remaining binding [%]": 100}
{"Structure (SMILES)": "O=c1nc(-c2ccccn2)sc2ccccc12", "observed": "cell-free assay", "method": "competition with immobilised ligand", "concentration": "1 µM", "remaining binding [%]": 88}
{"Structure (SMILES)": "CN(C)c1ncc(F)c(-c2cnn3ncccc23)n1", "observed": "binding", "concentration": "1 µM", "remaining binding [%]": 96}
{"Structure (SMILES)": "C[C@@H](c1ccc(-n2cnc3c(N)ncnc32)cc1)N1CCc2nn(C)c(Cc3ccccc3)c2C1=O", "observed": "binding", "method": "competition with immobilised ligand", "concentration": "0.1 µM", "remaining binding [%]": 84}
{"Structure (SMILES)": "FC(F)(F)c1ccc2c(c1)nc(-c1cccnc1)n2C1CC1", "observed": "cell-free assay", "method": "competition with immobilised ligand", "concentration": "1 µM", "remaining binding [%]": 100}
{"Structure (SMILES)": "O=C(c1ccc(Nc2ncc(Cl)c(-c3cc4ccccc4s3)n2)cc1)N1CCC(N2CCCC2)CC1", "observed": "binding", "method": "competition with immobilised ligand", "concentration": "1 µM", "remaining binding [%]": 78}
{"Structure (SMILES)": "CC(C)(C)c1ccc(-c2nc(CBr)nn2-c2cccc(O)c2)cc1", "observed": "cell-free assay", "method": "competition with immobilised ligand", "concentration": "10 µM", "remaining binding [%]": 86}
{"Structure (SMILES)": "CS(=O)(=O)c1cc(C2(NC(=O)c3cncc4c3cnn4-c3ccc(F)cc3)CC2)ccn1", "observed": "cell-free assay", "method": "competition with immobilised ligand", "concentration": "1 µM", "remaining binding [%]": 100}
{"Structure (SMILES)": "N[C@@H]1CCN(c2nccc(-c3cnn4ncccc34)n2)C1", "observed": "binding", "concentration": "1 µM", "remaining binding [%]": 100}
{"Structure (SMILES)": "CCN1CCN(Cc2ccc(C(=O)Nc3ccc(C)c(Oc4ccc5c(c4)CC(=O)N5)c3)cc2C(F)(F)F)CC1", "observed": "binding", "method": "competition with immobilised ligand", "concentration": "1 µM", "remaining binding [%]": 92}
{"Structure (SMILES)": "COc1ncc2cc3ccccc3nc2c1C#N", "observed": "cell-free assay", "method": "competition with immobilised ligand", "concentration": "5 µM", "remaining binding [%]": 96}
{"Structure (SMILES)": "C[C@H](c1ccnc(Nc2nc3ccc(-c4cc(N(C)C)ncn4)cc3[nH]2)c1)N1CCN(C(=O)CC(F)(F)F)CC1", "observed": "cell-free assay", "method": "competition with immobilised ligand", "concentration": "0.1 µM", "remaining binding [%]": 100}
{"Structure (SMILES)": "F[C@@H]1CCN(c2nccc(-c3cnn4ncccc34)n2)C1", "observed": "binding", "concentration": "1 µM", "remaining binding [%]": 100}
{"Structure (SMILES)": "C[C@@H]1CN(c2ccc3ncc(-c4ccc5[nH]nc(C6CC6)c5c4)n3n2)C[C@H](C)O1", "observed": "binding", "method": "competition with immobilised ligand", "concentration": "50 nM", "remaining binding [%]": 94}
{"Structure (SMILES)": "C[C@@H]1CCN(c2nccc(-c3cnn4ncccc34)n2)C1", "observed": "binding", "concentration": "1 µM", "remaining binding [%]": 100}
{"Structure (SMILES)": "CC(=O)C1=C(C)N(c2cccc(C(F)(F)F)c2)C(=O)N[C@@H]1c1ccc(C#N)nc1", "observed": "cell-free assay", "method": "competition with immobilised ligand", "concentration": "1 µM", "remaining binding [%]": 100}
{"Structure (SMILES)": "CC1CCCN1c1nccc(-c2cnn3ncccc23)n1 (stereo not drawn)", "observed": "binding", "concentration": "1 µM", "remaining binding [%]": 100}
{"Structure (SMILES)": "O=C(NCC1CCOCC1)c1n[nH]cc1NC(=O)c1c(F)cccc1F", "observed": "binding", "method": "competition with immobilised ligand", "concentration": "1 µM", "remaining binding [%]": 86}
{"Structure (SMILES)": "COc1ccnn2ncc(-c3ccnc(N(C)C)n3)c12", "observed": "binding", "concentration": "1 µM", "remaining binding [%]": 100}
{"Structure (SMILES)": "O=C(NCc1ncc(C(F)(F)F)cc1Cl)c1ccc2c(c1)C1(CCS(=O)(=O)CC1)[C@@H](C1CC1)N2S(=O)(=O)c1ccc(F)cc1", "observed": "cell-free assay", "method": "competition with immobilised ligand", "concentration": "1 µM", "remaining binding [%]": 90}
{"Structure (SMILES)": "Cc1cnc(Nc2ccc(C(=O)N3CCC(N4CCCC4)CC3)cc2)nc1-c1cc2ccccc2s1", "observed": "binding", "method": "competition with immobilised ligand", "concentration": "1 µM", "remaining binding [%]": 85}
{"Structure (SMILES)": "CNCc1ccccc1-c1csc([C@H](C)Nc2nc(C)nc3cc(OC)c(OC)cc23)c1", "observed": "cell-free assay", "method": "competition with immobilised ligand", "concentration": "1 µM", "remaining binding [%]": 91}
{"Structure (SMILES)": "O=C(c1ccc(Nc2ncc(Cl)c(-c3ccc(Cl)s3)n2)cc1)N1CCC(N2CCCC2)CC1", "observed": "binding", "method": "competition with immobilised ligand", "concentration": "1 µM", "remaining binding [%]": 100}
